Our source for the EC50 and T/C values is ChEMBL document CHEMBL1122158, “Agents with potential specificity against melanotic melanoma” (1982).

A value given as a limit tells only on which side of the number the result lay.

By T/C is commonly meant the result in the treated group divided by that in the control group, in per cent.

For assay [1], the system named is M2R. Kind of assay: In vitro effective dose that causes 50% inhibition of growth of M2R cell line - amelanotic melanoma. It is filed as functional. The conditions noted are these: Mus musculus, in the assay text read “melanotic melanoma” for “amelanotic melanoma”, read-out: ED50 (the source's name). Put shortly:
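1 × 10^4 cells seeded in a 1:1 DMEM/Ham's F-12 medium with 1.2 g/L NaHCO3, 15 mM HEPES and 10% fetal bovine serum, at 37 °C in 5% CO2. After 24 h, the medium was replaced with fresh medium holding the test agent at various concentrations. Growth was followed for at least 3 more days by trypsinizing and Coulter counting. Net cell increase was expressed as % of control when controls had grown 8-fold.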

Assay [2] concerns KB. Nature of the assay: In vitro effective dose that causes 50% inhibition of growth of KB cell line - human epidermoid carcinoma of the nasopharynx. In kind it is functional. The conditions noted are these: read-out: ED50 (the source's name).
In assay [3] the test system is B16. Kind of assay: In vivo antitumor activity against B-16 Melanoma after intraperitoneal tumor implantation and then intraperitoneal administration of 100 mg/kg of dose. It is filed as functional, Mus musculus. The method in brief:
(§1)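 B-16 melanoma was implanted intraperitoneally and dosed per NCI protocols. Intraperitoneal treatment began 24 h after implant and was given once daily on days 1-9. Activity was expressed as % T/C, with T/C ≥ 125% taken as statistically significant.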

For assay [4], the system named is A2 (Mus musculus). Kind of assay: In vitro effective dose that causes 50% inhibition of growth of A2 cell line - amelanotic melanoma. The conditions noted are these: read-out: ED50 (the source's name).
In assay [5] the test system is B16. Nature of the assay: In vivo antitumor activity against B-16 Melanoma after intraperitoneal tumor implantation and then intraperitoneal administration of 150 mg/kg of dose. In kind it is functional, Mus musculus. Put shortly: as §1
Assay [6] has as its system PS. Nature of the assay: In vitro effective dose that causes 50% inhibition of growth of PS cell line - P388 lymphocytic leukemia. The conditions noted are these: Mus musculus, read-out: ED50 (the source's name).
The subject of assay [7] is B16. Nature of the assay: In vivo antitumor activity against B-16 Melanoma after intraperitoneal tumor implantation and then intraperitoneal administration of 75 mg/kg of dose. It is filed as functional, Mus musculus. Put shortly:
as §1

For `NC(CCCNc1cccc(O)c1)C(=O)O` (stereo unspecified), the EC50 in assay [1] is over 100 µM; in assay [2] it was 300 µM; in assay [4], over 100 µM; in assay [6], 300 µM. Further, the T/C in assay [3] is on record as 87%; in assay [5], 82%; in assay [7], 104%.
For `NC(CCCNc1ccc(O)cc1)C(=O)O` (stereo unspecified), the EC50 turned out to be 13 µM in assay [1], 120 µM in assay [2], 22 µM in assay [4] and 9.5 µM in assay [6]. For the same compound, the values for the T/C in assay [3], in assay [5] and in assay [7] were 98%, 106% and 122%, respectively.
As to `NC(CNc1ccc(O)cc1)C(=O)O` (stereo unspecified), the EC50 in assay [1] came out at 24 µM; in assay [2] it was 140 µM; in assay [4], 54 µM; in assay [6], 32 µM. Also, the values for the T/C in assay [3], in assay [5] and in assay [7] were 103%, 101% and 111%, respectively.
